# Data published in ChEMBL document CHEMBL4177680, “Discovery of a Potent, Selective T-type Calcium Channel Blocker as a Drug Candidate for the Treatment of Generalized Epilepsies” (J Med Chem, 2017).
# Assays:
# [1] = test system: Salmonella typhimurium; assay: Mutagenicity in Salmonella typhimurium TA98 assessed as increase in number of revertants in presence of rat liver S9 fraction by Ames test relative to control; format: toxicity, organism-based; conditions: salmonella enterica subsp. enterica serovar typhimurium
# [2] = test system: Salmonella typhimurium; assay: Mutagenicity in Salmonella typhimurium TA100 assessed as increase in number of revertants in presence of rat liver S9 fraction by Ames test relative to control; format: toxicity, organism-based; conditions: salmonella enterica subsp. enterica serovar typhimurium
# [3] = Drug level in Wistar rat cerebrospinal fluid at 10 mg/kg administered via oral gavage measured after 1 hr by LC-MS/MS method; format: ADME, organism-based; conditions: read-out: Drug uptake
# Outline: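 Wistar rats given 10 mg/kg po and killed at 1 h. Brain, plasma and CSF concentrations measured; free brain and plasma levels reported from unbound fractions. Mean ± SD, n = 3.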
# [4] = Fraction unbound in Wistar rat plasma at 10 mg/kg administered via oral gavage measured after 1 hr by rapid equilibrium dialysis method; format: ADME, organism-based; conditions: in vivo
# [5] = Free drug level in Wistar rat brain at 10 mg/kg administered via oral gavage measured after 1 hr by rapid equilibrium dialysis method; format: ADME, organism-based; conditions: in vivo
# [6] = Clearance in Wistar rat at 1 mg/kg, iv administered via 5 mins infusion by LC-MS/MS method; format: ADME, organism-based; conditions: in vivo
# [7] = Intrinsic clearance in human liver microsomes assessed per mg of protein at 1 uM after 15 mins in presence of NADPH regenerating system by LC-MS/MS method; format: ADME, microsome; conditions: read-out: CLH
# [8] = Intrinsic clearance in Wistar rat liver microsomes assessed per mg of protein at 1 uM after 15 mins in presence of NADPH regenerating system by LC-MS/MS method; format: ADME, microsome; conditions: read-out: CLH
# [9] = Drug metabolism in human plasma at 10 uM after 6 hrs by LC-MS/MS method; format: ADME, cell-free; conditions: read-out: Drug metabolism
# [10] = Covalent protein binding in human liver microsomes at 10 uM after 1 hr in presence of NADPH regenerating system by liquid scintillation counting method; format: ADME, microsome
# [11] = Total drug level in Wistar rat brain at 10 mg/kg administered via oral gavage measured after 1 hr by LC-MS/MS method; format: ADME, organism-based; conditions: read-out: Drug uptake
# [12] = test system: MDR1; assay: Apparent permeability across apical to basolateral side in MDCK cells expressing MDR1 at 1 uM measured every 30 mins for 2 hrs; format: ADME, cell-based, Canis lupus familiaris; conditions: dog
# [13] = test system: MDR1; assay: Apparent permeability across basolateral to apical side in MDCK cells expressing MDR1 at 1 uM measured every 30 mins for 2 hrs; format: ADME, cell-based, Canis lupus familiaris; conditions: dog
# [14] = Oral bioavailability in Wistar rat at 10 mg/kg administered via gavage by LC-MS/MS method; format: ADME, organism-based; conditions: in vivo
# [15] = Cmax in Wistar rat plasma at 10 mg/kg administered via oral gavage by LC-MS/MS method; format: ADME, organism-based; set-up: dose 10 mg/kg, route oral
# [16] = Intrinsic clearance in monkey liver microsomes assessed per mg of protein at 1 uM after 15 mins in presence of NADPH regenerating system by LC-MS/MS method; format: ADME, Macaca mulatta, microsome; conditions: rhesus monkey, read-out: CLH
# [17] = Clearance in NMRI mouse at 1 mg/kg, iv as slow bolus dose by LC-MS/MS method; format: ADME, organism-based; conditions: in vivo
# [18] = test system: Cavia porcellus; assay: Unbound Cmax in Dunkin-Hartley guinea pig at 30 mg/kg, po; format: ADME, organism-based; conditions: in vivo
# [19] = Clearance in cynomolgus monkey at 1 mg/kg, iv administered via 15 mins infusion by LC-MS/MS method; format: ADME, organism-based, Macaca fascicularis; conditions: in vivo
# [20] = Clearance in Beagle dog at 1 mg/kg, iv administered via 15 mins infusion by LC-MS/MS method; format: ADME, organism-based, Canis lupus familiaris; conditions: in vivo
# [21] = test system: Canis familiaris; assay: Unbound Cmax in Beagle dog at 10 mg/kg, po; format: ADME, organism-based, Canis lupus familiaris; conditions: in vivo
# [22] = Fraction unbound in audiogenic seizure-sensitive juvenile DBA/2J mouse brain at 100 mg/kg administered via oral gavage measured at 3 hrs; format: ADME, organism-based; conditions: in vivo
# [23] = test system: Rattus norvegicus; assay: Unbound Cmax in normotensive Wistar rat at 30 mg/kg, po; format: ADME, organism-based; conditions: in vivo
# [24] = test system: Rattus norvegicus; assay: Unbound Cmax in spontaneously hypertensive Wistar-Kyoto rat at 30 mg/kg, po; format: ADME, organism-based; conditions: in vivo
# [25] = Half life in Wistar rat at 1 mg/kg, iv administered via 5 mins infusion by LC-MS/MS method; format: ADME, organism-based; conditions: in vivo
# [26] = test system: Cynomolgus monkey; assay: Unbound Cmax in cynomolgus monkey at 1000 mg/kg, po; format: ADME, organism-based, Macaca fascicularis; conditions: in vivo
# [27] = Drug level in human plasma treated with N-(1-(3,4-Difluorobenzyl)-1H-pyrazol-3-yl)-2-(1H-indol-5-yl)acetamide at 10 uM by LC-MS/MS method; format: ADME, cell-free
# [28] = Drug level in rat plasma treated with N-(1-(3,4-Difluorobenzyl)-1H-pyrazol-3-yl)-2-(1H-indol-5-yl)acetamide at 10 uM by LC-MS/MS method; format: ADME, cell-free
# [29] = Chemical stability of the compound in amorphous form at room temperature; format: physicochemical
# [30] = Half life in rat plasma at 10 uM by LC-MS/MS method; format: ADME, cell-free
# [31] = Drug metabolism in rat plasma assessed as 3-amino-1-(3,4-difluorobenzyl)pyrazole formation at 10 uM by LC-MS/MS method; format: ADME, cell-free
# [32] = Half life in human plasma at 10 uM by LC-MS/MS method; format: ADME, cell-free
# [33] = Drug metabolism in human plasma assessed as 3-amino-1-(3,4-difluorobenzyl)pyrazole formation at 10 uM by LC-MS/MS method; format: ADME, cell-free
compound,measurement,setting,value
Nc1ccn(CC2CCC(F)(F)CO2)n1 (stereo in doubt; 14b),fold change (FC),[1],1.1
same,fold change (FC),[2],2.5
Cn1ncc2cc(CC(=O)Nc3ccn(Cc4ccc(F)c(F)c4)n3)ccc21,concentration at 1 h,[3],92 nM
same,Cp(f),[4],72 nM
same,Drug uptake(free),[5],51 nM
Nc1ncn(Cc2ccc(F)c(F)c2)n1,fold change (FC),[1],1.1
same,fold change (FC),[2],1.1
CCc1cc(CC(=O)Nc2ccn(Cc3ccc(C#N)cn3)n2)ccc1OCC(F)(F)F,Drug uptake(free),[5],4.8 nM
CC(C)c1ccc(CC(=O)Nc2ccn(CC3CCC(F)(F)CO3)n2)cc1 (stereo in doubt; 15a),clearance,[6],> 100 mL/min/kg
same,"microsomal CLint at […], 1 µM",[7],43 µL/min/mg
same,"microsomal CLint at […], 1 µM",[8],> 500 µL/min/mg
N#Cc1ccc(Cn2ccc(N)n2)nc1,fold change (FC),[1],1
same,fold change (FC),[2],1.3
N#Cc1ccc(Cn2ccc(N)n2)cc1,fold change (FC),[1],1.5
same,fold change (FC),[2],1.1
CC(C)c1ccc(CC(=O)Nc2ccn(Cc3ccccc3)n2)cc1,"metabolised at 6 h, 10 µM",[9],4%
[3H]c1cc(NC(=O)Cc2ccc(C3(C(F)(F)F)CC3)cc2)nn1Cc1ccc(C#N)cn1,PB,[10],72 pmol/mg/h
N#Cc1ccc(Cn2ccc(N)n2)cc1F,fold change (FC),[1],1.2
same,fold change (FC),[2],2.2
CC(C(=O)Nc1ccn(Cc2ccc(F)cc2)n1)c1ccc(N(C)C)cc1 (racemic),"metabolised at 6 h, 10 µM",[9],7%
O=C(Cc1ccc(C2(F)COC2)cc1)Nc1ccn(Cc2ccc(F)c(F)c2)n1,concentration at 1 h,[3],135 nM
same,concentration at 1 h,[11],2990 nM
same,Drug uptake(free),[5],63 nM
Nc1ccn(Cc2ccc(F)cc2)n1,fold change (FC),[1],4.1
same,fold change (FC),[2],10.2
Cn1c(=O)oc2cc(CC(=O)Nc3ccn(Cc4ccc(F)c(F)c4)n3)ccc21,"Papp A→B at 2 h, 1 µM",[12],11 ×10⁻⁶ cm/s
same,"Papp B→A at 2 h, 1 µM",[13],59 ×10⁻⁶ cm/s
N#Cc1ccc(Cn2ccc(NC(=O)Cc3ccc(C4(C(F)(F)F)CC4)cc3)n2)nc1 [APINOCALTAMIDE],bioavailability,[14],75%
same,clearance,[6],24 mL/min/kg
same,Cmax,[15],1900 nM
same,"microsomal CLint at […], 1 µM",[16],9 µL/min/mg
same,clearance,[17],13 mL/min/kg
same,fCmax,[18],140 nM
same,"microsomal CLint at […], 1 µM",[7],24 µL/min/mg
same,clearance at […],[19],5.5 mL/min/kg
same,clearance at […],[20],0.9 mL/min/kg
same,"microsomal CLint at […], 1 µM",[8],59 µL/min/mg
same,fCmax,[21],140 nM
same,Drug uptake(free),[22],244 nM
same,fCmax,[23],190 nM
same,fCmax,[24],90 nM
same,Drug uptake(free),[5],29 nM
same,half-life,[25],2.5 h
same,fCmax,[26],160 nM
Nc1ccn(Cc2ccc(F)c(F)c2)n1,fold change (FC),[1],2.7
same,Drug metabolism,[27],Metabolite_Detected
same,fold change (FC),[2],1.2
same,Drug metabolism,[28],Metabolite_Detected
Cn1ncc2cc(CC(=O)Nc3cnn(Cc4ccc(F)c(F)c4)n3)ccc21,Drug uptake(free),[5],63 nM
Nc1nc(Cc2ccc(F)c(F)c2)cs1,fold change (FC),[1],2.7
same,fold change (FC),[2],1.1
Nc1ccn(CC2CCC(F)(F)CO2)n1 (stereo in doubt; 14a),fold change (FC),[1],1.4
same,fold change (FC),[2],1.3
Nc1ccn(Cc2ccccc2)n1,fold change (FC),[1],15.3
same,fold change (FC),[2],30.3
CC(C)(C)c1ccc(CC(=O)Nc2ncn(Cc3ccc(F)c(F)c3)n2)cc1,Drug uptake(free),[5],2.4 nM
CC(C)(C)c1ccc(CC(=O)Nc2ccn(Cc3ccc(C#N)cn3)n2)cc1,"microsomal CLint at […], 1 µM",[7],6 µL/min/mg
same,Drug uptake(free),[5],6.1 nM
O=C(Cc1ccc2cc[nH]c2c1)Nc1ccn(Cc2ccc(F)c(F)c2)n1,concentration at 1 h,[3],50 nM
same,concentration at 1 h,[11],4110 nM
same,Stability,[29],Unstable
COc1ccc(C2(C(=O)Nc3ccn(Cc4ccccc4)n3)CC2)cc1,"metabolised at 6 h, 10 µM",[9],< 1%
O=C(Cc1ccc2[nH]ccc2c1)Nc1ccn(Cc2ccc(F)c(F)c2)n1,concentration at 1 h,[3],164 nM
same,concentration at 1 h,[11],4680 nM
same,Stability,[29],Unstable
same,half-life at 10 µM,[30],5 h
same,Drug metabolism,[31],Metabolite_Detected
same,half-life at 10 µM,[32],2 h
same,Drug metabolism,[33],Metabolite_Detected
same,Drug uptake(free),[5],52 nM
N#Cc1cn(Cc2ccc(F)c(F)c2)nc1N,fold change (FC),[1],1.1
same,fold change (FC),[2],1.1
Nc1cnn(Cc2ccc(F)c(F)c2)n1,fold change (FC),[1],1.3
same,fold change (FC),[2],3.3
Cc1ccc(Cn2ccc(N)n2)cc1,fold change (FC),[1],15.1
same,fold change (FC),[2],19.8
N#Cc1nc(Cn2ccc(N)n2)ccc1F,fold change (FC),[1],1.2
same,fold change (FC),[2],1.4
N#Cc1cc(Cn2ccc(N)n2)ccc1F,fold change (FC),[1],1.5
same,fold change (FC),[2],1.5
COc1ccc(Cn2ccc(N)n2)cc1,fold change (FC),[1],8
same,fold change (FC),[2],20.8
